Laboratory results: ChEMBL document CHEMBL1123282, “Antiinflammatory activity of substituted 6-hydroxypyrimido[2,1-f]purine-2,4,8(1H,3H,9H)-triones. Atypical nonsteroidal antiinflammatory agents” (J Med Chem, 1986)
Where “and” joins values, the source holds several entries; their conditions need not be identical. Identical values can stand only once.

What was measured:
[1] = species: Rattus norvegicus; experiment: Delayed Type hypersensitivity (DTH) is measured by increase in ear thickness 24 hours after antigen injection into pinna; type: functional
[2] = species: Rattus norvegicus; experiment: compound was tested for antiinflammatory activity by immune response to collagen II antigen in rats, antibody titer was determined by passive hemagglutinination; type: functional, organism-based
In short: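 Rats immunized with bovine type II collagen in incomplete Freund's adjuvant, with drug given alongside. Antibody titer to collagen II measured by passive hemagglutination; p ≤ 0.05 by Student's t-test.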

[3] = species: Rattus norvegicus; experiment: compound was tested for antiinflammatory activity against collagen II arthritis in rats,; type: functional
In short: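 Arthritis induced in rats by injection of bovine articular cartilage type II collagen (dissolved in 0.01 M AcOH, dialysed against saline) mixed 1:1 with incomplete Freund's adjuvant. Paw inflammation checked weekly for 7 weeks. Inhibition = [Δpaw vol(collagen) − Δpaw vol(collagen + drug)]/[Δpaw vol(collagen) − Δpaw vol(ICFA control)] × 100. Bone damage scored by lateral-projection radiography; p ≤ 0.05 by Student's t-test.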

[4] = test system: Rattus norvegicus; experiment: Compound was tested in vivo for antiinflammatory activity against rats by RPAR(reverse passive Arthus reaction) synovitis method ata dose of 50 mg/kg, po; type: functional
In short: (§1)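 Lewis rats, oral drug or placebo 1 h before iv BSA (2.28 mg in saline), then intraarticular rabbit anti-BSA (0.54 mg) into one knee and saline into the other, under light anesthesia. Second oral dose at 3 h; the total of both doses is the calculated dose. About 17 h after induction, subpatellar tissue with synovium is excised and weighed. Response is antibody-minus-saline knee weight, tested by analysis of variance.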

[5] = species: Rattus norvegicus; experiment: Compound was tested for intestinal Ulcerogenic effect in rats, activity expressed as ulcer incidence; type: functional
In short: (§2)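 Normal fed rats were gavaged once daily for three consecutive days at 10–300 mg/kg and killed 24 h after the last dose. Intestines were examined for ulcers, recording incidence per group of 8 and a lesion score (±SE).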

[6] = test system: Rattus norvegicus; experiment: Compound was tested for intestinal ulcerogenic effect in rats at a dose of 10 mg/kg; type: functional; in short: as §2
[7] = species: Rattus norvegicus; experiment: Compound was tested for intestinal Ulcerogenic effect in rats, activity expressed as lesion score; type: functional; in short: as §2
[8] = species: Rattus norvegicus; experiment: Compound was tested for gastric Ulcerogenic effect in rats, activity expressed as lesion length
[9] = test system: Rattus norvegicus; experiment: Compound was tested in vivo for antiinflammatory activity against chronic adjuvant arthritic rat by therapeutic inhibition 2 degree paw after peroral administration of 1 mg/kg of dose; type: functional; conditions: route oral
[10] = test system: Rattus norvegicus; experiment: Compound was tested in vivo for antiinflammatory activity against chronic adjuvant arthritic rat by therapeutic inhibition 2 degree paw after peroral administration of 3 mg/kg of dose; conditions: po, read-out: Inhibition
[11] = test system: Rattus norvegicus; experiment: Compound was tested in vivo for antiinflammatory activity against chronic adjuvant arthritic rat by therapeutic inhibition 2 degree paw after peroral administration of 5 mg/kg of dose; conditions: po, read-out: Inhibition
[12] = test system: Rattus norvegicus; experiment: Compound was tested in vivo for antiinflammatory activity against chronic adjuvant arthritic rat by therapeutic inhibition 2 degree paw after peroral administration of 0.3 mg/kg of dose; conditions: po, read-out: Inhibition
[13] = test system: Rattus norvegicus; experiment: Compound was tested in vivo for antiinflammatory activity against chronic adjuvant arthritic rat by prophylactic inhibition 2 degree paw after peroral administration of 1 mg/kg of dose; conditions: po, read-out: Inhibition
[14] = species: Rattus norvegicus; experiment: animal or person; conditions: po, read-out: Inhibition
[15] = test system: Rattus norvegicus; experiment: compound was tested in vivo for antiinflammatory activity against rats by RPAR(reverse passive Arthus reaction) synovitis method
[16] = test system: Rattus norvegicus; experiment: Compound was tested in vivo against chronic adjuvant arthritic rat by prophylactic inhibition 2 degree paw. Relative potency with respect to (8-Benzyl-5-hydroxy-1,3-dimethyl-6-propyl-1H,8H-1,3,4b,8,9-pentaaza-fluorene-2,4,7-trione); type: functional
[17] = test system: Rattus norvegicus; experiment: Tested in vivo for antiinflammatory activity against chronic adjuvant arthritic rat by prophylactic inhibition 1 degree paw after peroral administration of 9 mg/kg of dose; type: functional; conditions: route oral
In short: (§3)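 Prophylactic regimen, rats. Adjuvant is heat-killed Mycobacterium tuberculosis ground to a fine powder in paraffin oil (6 mg/mL); 0.1 mL is injected into the left hind paw. Oral drug is given 1 h before adjuvant challenge, then for 21 consecutive days; controls receive methyl cellulose. Left (1°) and right (2°) hind paw volumes are measured by plethysmograph.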

[18] = test system: Rattus norvegicus; experiment: Tested in vivo for antiinflammatory activity against chronic adjuvant arthritic rat by prophylactic inhibition 2 degree paw after peroral administration of 9 mg/kg of dose; type: functional; conditions: route oral; in short: as §3
[19] = test system: Rattus norvegicus; experiment: Compound was tested in vivo for antiinflammatory activity against chronic adjuvant arthritic rat by prophylactic inhibition 2 degree paw after peroral administration of 36 mg/kg of dose; conditions: po
[20] = test system: Rattus norvegicus; experiment: In vivo antiinflammatory activity against rats by RPAR(reverse passive Arthus reaction) synovitis method; type: functional; set-up: concentration or dose not given beside the values; in short: as §1
[21] = test system: Rattus norvegicus; experiment: Compound was tested in vivo for antiinflammatory activity against chronic adjuvant arthritic rat by prophylactic inhibition 1 degree paw after peroral administration of 36 mg/kg of dose; conditions: po
[22] = test system: Rattus norvegicus; experiment: Compound was tested in vivo for antiinflammatory activity against chronic adjuvant arthritic rat by prophylactic inhibition 2 degree paw after peroral administration of 18 mg/kg of dose; conditions: po
[23] = species: Rattus norvegicus; experiment: Antiinflammatory activity by immune response to collagen II antigen in rats antibody titer was determined by passive hemagglutinination; type: functional
In short: (§4)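 In rats with bovine type II collagen/incomplete Freund's adjuvant arthritis, the antibody response to collagen II was titred by passive hemagglutination. The delayed-type hypersensitivity component, ear thickness 24 h after intrapinna antigen, was read at day 21.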

[24] = test system: Rattus norvegicus; experiment: Compound was tested in vivo for antiinflammatory activity against chronic adjuvant arthritic rat by therapeutic inhibition 1 degree paw after peroral administration of 5 mg/kg of dose; conditions: po, read-out: Inhibition
[25] = test system: Rattus norvegicus; experiment: Antiinflammatory activity against collagen II arthritis in rats, activity% inhibition in injected paw edema; type: functional; set-up: concentration or dose not given beside the values
In short: (§5)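 Rats immunised with bovine articular-cartilage type II collagen (dissolved in 0.01 M AcOH for 24 h at 4 °C, dialysed against saline) mixed in equal volume with incomplete Freund's adjuvant. Paws were examined weekly for 7 weeks. An animal counted as arthritic at Δ paw volume ≥8.0 (injected paw) or ≥4.0 (noninjected paw). Bone lesions were scored on lateral-projection foot radiographs. 16 rats/group.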

[26] = test system: Rattus norvegicus; experiment: Compound was tested in vivo for antiinflammatory activity against chronic adjuvant arthritic rat by prophylactic inhibition 1 degree paw after peroral administration of 2 mg/kg of dose; conditions: po, read-out: Inhibition
[27] = test system: Rattus norvegicus; experiment: Antiinflammatory activity on the development of collagen II arthritis in rats, measured based on animals positive for arthritis by the presence of paw edema; type: functional; in short: as §5
[28] = test system: Rattus norvegicus; experiment: Compound was tested in vivo for antiinflammatory activity against rats by RPAR(reverse passive Arthus reaction) synovitis method; type: functional; in short: as §1
[29] = test system: Rattus norvegicus; experiment: Antiinflammatory activity against collagen II arthritis in rats, activity % inhibition in noninjected paw edema; type: functional; set-up: concentration or dose not given beside the values; in short: as §5
[30] = test system: Rattus norvegicus; experiment: Compound was tested in vivo for antiinflammatory activity against chronic adjuvant arthritic rat by prophylactic inhibition 2 degree paw after peroral administration of 2 mg/kg of dose; conditions: po, read-out: Inhibition
[31] = species: Rattus norvegicus; experiment: Antiinflammatory activity on the development of collagen II arthritis in rats, measured based on animals positive for arthritis by the presence of bone lesions; type: functional; in short: as §5
[32] = species: Rattus norvegicus; experiment: Compound was tested for antiinflammatory activity by immune response to collagen II antigen in rats, antibody titer was determined by passive hemagglutinination; type: functional; in short: as §4
[33] = species: Rattus norvegicus; experiment: Compound was tested for antiinflammatory activity against collagen II arthritis in rats,; type: functional; in short: as §5

AURANOFIN
DTH [1]: 0.0445 mM
Antibody titer [2]: 12.9 log-2
Positive [3]: 43.7% and 43.8%

Cc1c(O)n(Cc2cccc(F)c2)c2nc3c(c(=O)n(C)c(=O)n3C)n2c1=O
inhibition in vivo at 50 mg/kg [4]: 0%

COc1ccc2c(c1)c(CC(=O)O)c(C)n2C(=O)c1ccc(Cl)cc1 [INDOMETHACIN]
Ulcer incidence [5]: 8 number/group
Ulcer incidence [6]: 8 number/group
Lesion length [7]: 4.2 mm rat-1
Length [8]: 5 mm rat-1

COc1ccc2cc([C@H](C)C(=O)O)ccc2c1 [NAPROXEN]
inhibition in vivo at 1 mg/kg [9]: 50%
inhibition in vivo at 3 mg/kg [10]: 70%
inhibition in vivo at 5 mg/kg [11]: 44%
inhibition in vivo at 0.3 mg/kg [12]: 27%
inhibition in vivo at 1 mg/kg [13]: 14%
inhibition in vivo at 25 mg/kg [14]: 58%
ED50 [15]: 24.4 mg/kg

CCCCc1c(O)n(Cc2ccc(F)cc2)c2nc3c(c(=O)n(C)c(=O)n3C)n2c1=O
Relative potency [16]: 3.8
inhibition in vivo at 9 mg/kg [17]: 28%
inhibition in vivo at 9 mg/kg [18]: 59%
inhibition in vivo at 36 mg/kg [19]: 74%
Inhibition [20]: 27%
inhibition in vivo at 36 mg/kg [21]: 74%
inhibition in vivo at 18 mg/kg [22]: 70%

CN1C(C(=O)Nc2ccccn2)=C(O)c2ccccc2S1(=O)=O [PIROXICAM]
inhibition in vivo at 5 mg/kg [11]: 80%
Antibody titer [23]: 12.2
inhibition in vivo at 5 mg/kg [24]: 68%
Inhibition [25]: 0%
inhibition in vivo at 2 mg/kg [26]: 66%
Positive [27]: 73.3%
ED50 [28]: 3.5 mg/kg
Inhibition [29]: 0%
DTH [1]: 0.0526 mm
inhibition in vivo at 2 mg/kg [30]: 84%
Positive [31]: 60%

CC(C)(S)[C@@H](N)C(=O)O [PENICILLAMINE]
Inhibition [25]: 36%
Antibody titer [32]: 10.7
Inhibition [29]: 42.6%
Positive [33]: 31.5%
DTH [1]: 0.0538 mm
Positive [3]: 31.3%
